Screen size: about 330,000 compounds; about 220 (0.067%) were called active.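 Rule for the calls: active = response, share of CD8 T cells binding vesicles, and their 90th percentile fluorescence all below set limits (cut at about 80% in these data, passing the limit was not always enough); inactive = the rest, inconclusive results apart.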 For the sample, actives were picked, then their nearest neighbours and some compounds at random.
Experiment: murine CD8 T cell vesicle adhesion modulation – mouse 2C CD8+ T cells, flow cytometry, primary screen (AID 2052);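 for double positive events: binding gate set so that unloaded-vesicle control wells show 10% double positive cells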;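 for response (vesicle binding): values below 100% mean blocked vesicle binding to the CD8+ T cells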
Conditions: 2C CD8+ T cell-vesicle binding, at 7 µM, stronger effect = lower value; double positive events: measured here: CD8+ vesicle-bound cell fraction
Summary of the method: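 Material: murine 2C transgenic CD8+ T lymphocytes / Also added: QL9-peptide-loaded Drosophila micro-vesicles bearing Ld, ICAM-1 and B7-1 / Schedule: binding step 1.5 h, 37 °C, antibody labelling 20 min, ice / Signal: flow cytometry, PE anti-B7-1 (FL2) versus Alexa647 anti-CD8 (FL8), PFA-fixed / Evaluation: percent CD8+ FL2 mean versus row control / Benchmarks: naked versus QL9-loaded vesicles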
For `CN(c1ccccc1)S(=O)(=O)c1cccc(NC(=O)Cc2ccc(Cl)cc2)c1`, the double positive events was 40.2% and the response (vesicle binding) was 419% (inactive).
In the case of `OC(CNCc1ccc(Cl)c(Cl)c1)c1ccccc1` (configuration not stated), the double positive events is reported as 58.3% and the response (vesicle binding) is reported as 66.1% (inactive).
For `CC1CCN(c2ccc(S(=O)(=O)Nc3cc(C(=O)O)cc(C(=O)O)c3)cc2[N+](=O)[O-])CC1`, the double positive events was 24.9% and the response (vesicle binding) was 234% (inactive).
In the case of `CC(C)OP(=O)(OC(C)C)C(Nc1ccccc1)c1cccc([N+](=O)[O-])c1` (configuration not stated), the double positive events is reported as 20.7% and the response (vesicle binding) is reported as 684% (inactive).
For `CCc1ccc(-n2c(SCc3cc(=O)n4cc(Br)ccc4n3)nc3[nH]ncc3c2=O)cc1`, the double positive events was 30.8% and the response (vesicle binding) was 314% (inactive).
With `Cn1nc(C(F)(F)F)c2cc(NC(=O)OCC(C)(C)C)sc21` the double positive events was 43.1% and the response (vesicle binding) was 197% (inactive).
In the case of `Cc1sc2ncnc(SCC(=O)Nc3ccc(CN4CCCC4)cc3)c2c1C`, the double positive events is reported as 35.3% and the response (vesicle binding) is reported as 104% (inactive).
For `C/C=C/c1ccc(OCC(=O)NNC(=O)CN(C)S(=O)(=O)c2ccc(C)cc2)c(OC)c1`, the double positive events was 47.4% and the response (vesicle binding) was 180% (inactive).
In the case of `COc1ccc(C(=O)OCC(=O)NC(=O)CCSc2ccccc2)cc1`, the double positive events is reported as 48.7% and the response (vesicle binding) is reported as 413% (inactive).
In the case of `COc1ccccc1OCCn1c(SCC(N)=O)nc2ccccc21`, the double positive events is reported as 16% and the response (vesicle binding) is reported as 348% (inactive).
With `Cn1nnc(NC(=S)NC(=O)c2ccccc2)n1` the double positive events was 30.5% and the response (vesicle binding) was 556% (inactive).
For `C1=C(N2CCOCC2)/C(=C/c2nc3ccccc3[nH]2)CC1`, the double positive events was 33.6% and the response (vesicle binding) was 242% (inactive).
For `Cc1c(Br)c([N+](=O)[O-])nn1CC(=O)N1CCN(Cc2ccccc2)CC1`, the double positive events was 63% and the response (vesicle binding) was 210% (inactive).
In the case of `O=C(NCc1ccc2c(c1)OCO2)c1ccc(Cl)s1`, the double positive events is reported as 0% and the response (vesicle binding) is reported as 0% (active).
For `CCCCCN(C(=O)NC(=O)Nc1cccc(C)c1C)S(C)(=O)=O`, the double positive events was 28.6% and the response (vesicle binding) was 413% (inactive).
With `Cc1c(Cl)cccc1NC(=S)NCC(O)c1ccccc1` (configuration not stated) the double positive events was 56.7% and the response (vesicle binding) was 132% (inactive).
In the case of `Nc1ccc(OCC(O)C[n+]2ccc(CCS(=O)(=O)[O-])cc2)cc1` (configuration not stated), the double positive events is reported as 20.9% and the response (vesicle binding) is reported as 319% (inactive).
In the case of `CCc1ccc(CNC(=O)C2CCN(c3nnc(C)c4c(C)n(-c5ccc(C)cc5)nc34)CC2)cc1`, the double positive events is reported as 10.5% and the response (vesicle binding) is reported as 623% (inactive).
With `CCCC(CCC(=O)OC)(C(=O)OCC)c1csc(N)n1` (configuration not stated) the double positive events was 19.7% and the response (vesicle binding) was 485% (inactive).
In the case of `Cc1cccc(C(=O)N2CCCC(Nc3ccc(C(C)C)cc3)C2)n1` (configuration not stated), the double positive events is reported as 11.9% and the response (vesicle binding) is reported as 567% (inactive).
With `C/C(=N\N(C)C)c1ccc(OCCOc2ccc([N+](=O)[O-])cc2)cc1` the double positive events was 36.6% and the response (vesicle binding) was 389% (inactive).
In the case of `CC(=O)Nc1ccc(S(=O)(=O)Oc2ccc(Br)cc2C(=S)N2CCOCC2)cc1`, the double positive events is reported as 35.8% and the response (vesicle binding) is reported as 429% (inactive).
For `CCOC(=O)C1CCN(C(=O)C2(NC(=O)Nc3cccc(F)c3)CCCCC2)CC1`, the double positive events was 36.4% and the response (vesicle binding) was 360% (inactive).
For `COCCN1C2=C(COC(C)(C)C2)C(=S)NC1c1ccccc1` (configuration not stated), the double positive events was 26.4% and the response (vesicle binding) was 676% (inactive).
With `Cc1nn(CCOc2ccc(Br)cc2)c(C)c1[N+](=O)[O-]` the double positive events was 61.8% and the response (vesicle binding) was 447% (inactive).
For `CCN1CCN(C(=O)c2cc3cc4ccc(OC)cc4nc3s2)CC1`, the double positive events was 24.6% and the response (vesicle binding) was 601% (inactive).
